ChEMBL document CHEMBL5370680, “Design and Biological Evaluation of Piperazine-Bearing Nitrobenzamide Hypoxia/GDEPT Prodrugs: The Discovery of CP-506” (ACS Med Chem Lett, 2023)

Legend:
[1] = Toxicity in NIH-III nude mouse xenografted with human HCT-116 cells expressing NfsA of Escherichia coli assessed as body weight loss at 1000 micromol/kg, ip BID measured on day 16; assay type: organism-based; conditions: in vivo, 384 h, dose 1000 µmol/kg, time 16 day
[2] = Octanol/water partition coefficient, log D of the compound at pH 7.4; assay type: physicochemical
Procedure, shortened: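 Octanol–water partition coefficient by shake-flask method at pH 7.4.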

NCI-H1299 [3] = test: Antiproliferative activity against human NCI-H1299 cells expressing NfsA of Escherichia coli assessed as cell growth inhibition measured after 4 hrs; assay type: functional; conditions: NCI-H1299, 4 h
Procedure, shortened: (§1)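 Monolayer antiproliferative assay using wild-type cells and isogenic lines transfected with AKR1C3 or E. coli NfsA. Cells exposed to prodrug for 4 h, then regrown for 5 days. IC50 is 50% growth inhibition versus untreated controls. Mean values reported, CV <20%.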

NCI-H1299 [4] = test: Antiproliferative activity against human NCI-H1299 cells expressing AKR1C3 assessed as cell growth inhibition measured after 4 hrs; assay type: functional, cell-based; conditions: NCI-H1299, 4 h; procedure, shortened: as §1
HCT-116 [5] = test: Antiproliferative activity against human HCT-116 cells expressing AKR1C3 assessed as cell growth inhibition measured after 4 hrs; assay type: functional, cell-based; conditions: HCT-116, 4 h; procedure, shortened: as §1
HCT-116 [6] = test: Antiproliferative activity against human HCT-116 cells in three-dimensional cell culture multicellular layer expressing NfsA of Escherichia coli assessed as fold change in plating efficiency at 10 uM; assay type: functional
Procedure, shortened: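 Mixed MCLs of wild-type HCT116 with 3% NfsA_Ec-expressing cells, against 100% wild-type MCLs, exposed to 10 μM prodrug. Clonogenic plating efficiency measured. Fold change is the plating-efficiency ratio between wild-type and transfected MCLs. ≥3 independent experiments.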

[7] = Selectivity ratio of IC50 for antiproliferative activity against wild type human HCT-116 cells to IC50 for antiproliferative activity against human HCT-116 cells expressing AKR1C3; assay type: functional; conditions: time 4 hrs
Procedure, shortened: (§2)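 Ratio of mean IC50 in non-transfected wild-type cells to mean IC50 in the AKR1C3- or NfsA_Ec-transfected line. IC50 is from a 4 h prodrug exposure and 5 days' regrowth.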

[8] = Selectivity ratio of IC50 for antiproliferative activity against human SiHa cells assessed as inhibition of cell growth under aerobic condition to IC50 for antiproliferative activity against human SiHa cells assessed as inhibition of cell growth under anoxic condition; assay type: functional
Procedure, shortened: (§3)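 Hypoxic cytotoxicity ratio is aerobic IC50 divided by anoxic IC50. Each IC50 comes from a 4 h drug exposure under aerobic or anoxic conditions, followed by 5 days' aerobic regrowth, relative to untreated controls.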

HCT-116 [9] = test: Antiproliferative activity against human HCT-116 cells in three-dimensional cell culture multicellular layers assessed as log cell killing under aerobic condition at 100 uM; assay type: functional
Procedure, shortened: (§4)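 HCT116 three-dimensional multicellular layers exposed to 100 μM prodrug under aerobic or anoxic conditions. Clonogenic survivors per MCL counted. Log cell kill = log CS(control) − log CS(treated). Mean of ≥3 independent experiments.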

NCI-H1299 [10] = test: Antiproliferative activity against wild type human NCI-H1299 cells assessed as cell growth inhibition measured after 4 hrs; assay type: functional, cell-based; conditions: NCI-H1299, 4 h; procedure, shortened: as §1
HCT-116 [11] = test: Antiproliferative activity against wild type human HCT-116 cells assessed as cell growth inhibition measured after 4 hrs; assay type: functional, cell-based; conditions: HCT-116, 4 h; procedure, shortened: as §1
HCT-116 [12] = test: Antiproliferative activity against human HCT-116 cells assessed as inhibition of cell growth incubated for 4 hrs under anoxic condition and measured after 5 days regrowth under aerobic condition; assay type: functional, cell-based
Procedure, shortened: (§5)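 Low-density monolayer antiproliferative assay. Cells exposed to prodrug for 4 h under aerobic or anoxic conditions, then regrown aerobically for 5 days. IC50 is the concentration giving 50% growth inhibition versus untreated controls. Mean values reported, CV <20%.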

[13] = Selectivity ratio of IC50 for antiproliferative activity against human HCT-116 cells assessed as inhibition of cell growth under aerobic condition to IC50 for antiproliferative activity against human HCT-116 cells assessed as inhibition of cell growth under anoxic condition; assay type: functional; procedure, shortened: as §3
HCT-116 [14] = test: Antiproliferative activity against human HCT-116 cells overexpressing cytochrome P450 oxidoreductase assessed as inhibition of cell growth incubated for 4 hrs under aerobic condition and measured after 5 days regrowth under aerobic condition; assay type: functional, cell-based; procedure, shortened: as §5
HCT-116 [15] = test: Antiproliferative activity against human HCT-116 cells overexpressing cytochrome P450 oxidoreductase assessed as inhibition of cell growth incubated for 4 hrs under anoxic condition and measured after 5 days regrowth under aerobic condition; assay type: functional, cell-based; procedure, shortened: as §5
[16] = Selectivity ratio of IC50 for antiproliferative activity against human HCT-116 cells overexpressing cytochrome P450 oxidoreductase assessed as inhibition of cell growth under aerobic condition to IC50 for antiproliferative activity against human HCT-116 cells overexpressing cytochrome P450 oxidoreductase assessed as inhibition of cell growth under anoxic condition; assay type: functional; procedure, shortened: as §3
SiHa [17] = test: Antiproliferative activity against human SiHa cells assessed as inhibition of cell growth incubated for 4 hrs under anoxic condition and measured after 5 days regrowth under aerobic condition; assay type: functional, cell-based; procedure, shortened: as §5
HCT-116 [18] = test: Antiproliferative activity against human HCT-116 cells in three-dimensional cell culture multicellular layer expressing AKR1C3 assessed as fold change in plating efficiency at 10 uM; assay type: functional
Procedure, shortened: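 100% AKR1C3-expressing HCT116 MCLs, against wild-type HCT116 MCLs, exposed to 10 μM prodrug. Clonogenic plating efficiency measured. Fold change is the plating-efficiency ratio between wild-type and transfected MCLs. ≥3 independent experiments.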

[19] = Selectivity ratio of IC50 for antiproliferative activity against wild type human NCI-H1299 cells to IC50 for antiproliferative activity against human NCI-H1299 cells expressing AKR1C3; assay type: functional; conditions: time 4 hrs; procedure, shortened: as §2
HCT-116 [20] = test: Antiproliferative activity against human HCT-116 cells expressing NfsA of Escherichia coli assessed as cell growth inhibition measured after 4 hrs; assay type: functional; conditions: HCT-116, 4 h; procedure, shortened: as §1
[21] = Toxicity in NIH-III nude mouse xenografted with human HCT-116 cells expressing NfsA of Escherichia coli assessed as body weight loss at 1000 micromol/kg, ip BID; assay type: organism-based; conditions: in vivo, at 1000 µmol/kg
[22] = Selectivity ratio of IC50 for antiproliferative activity against wild type human NCI-H1299 cells to IC50 for antiproliferative activity against human NCI-H1299 cells expressing NfsA of Escherichia coli; assay type: functional; conditions: time 4 hrs; procedure, shortened: as §2
[23] = Toxicity in NIH-III nude mouse xenografted with human HCT-116 cells expressing NfsA of Escherichia coli assessed as body weight loss at 1000 micromol/kg, ip BID measured on day 6; assay type: organism-based; conditions: in vivo, 144 h, at 1000 µmol/kg, time 6 day
[24] = Selectivity ratio of IC50 for antiproliferative activity against wild type human HCT-116 cells to IC50 for antiproliferative activity against human HCT-116 cells expressing NfsA of Escherichia coli; assay type: functional; conditions: time 4 hrs; procedure, shortened: as §2
HCT-116 [25] = test: Antiproliferative activity against human HCT-116 cells assessed as inhibition of cell growth incubated for 4 hrs under aerobic condition and measured after 5 days regrowth under aerobic condition; assay type: functional, cell-based; procedure, shortened: as §5
SiHa [26] = test: Antiproliferative activity against human SiHa cells assessed as inhibition of cell growth incubated for 4 hrs under aerobic condition and measured after 5 days regrowth under aerobic condition; assay type: functional, cell-based; procedure, shortened: as §5
HCT-116 [27] = test: Antiproliferative activity against human HCT-116 cells in three-dimensional cell culture multicellular layers assessed as log cell killing under anoxic condition at 100 uM; assay type: functional; procedure, shortened: as §4
[28] = Metabolic stability in mouse liver microsome assessed as half life in presence of NADPH by LC-MS/MS analysis; assay type: ADME; conditions: liver microsomes
Procedure, shortened: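 Male mouse hepatic microsomes incubated with prodrug for 30 min, with or without NADPH cofactor. Percentage of parent compound remaining tracked from triplicate incubations. Half-life estimated from this loss.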

CCN1CCN(C(=O)c2cc(N(CCBr)CCBr)c(S(=O)(=O)CC)cc2[N+](=O)[O-])CC1
Activity [1]: Non-Toxic | logD [2]: 2.1 | IC50 (NCI-H1299 [3]): 0.552 µM | IC50 (NCI-H1299 [4]): 54 µM | IC50 (HCT-116 [5]): 62 µM | fold change (FC) (HCT-116 [6]): 5178 | Ratio IC50 [7]: 1.5 | Ratio IC50 [8]: 11 | LCK (HCT-116 [9]): 2.3 | IC50 (NCI-H1299 [10]): 67 µM | IC50 (HCT-116 [11]): 95 µM | IC50 (HCT-116 [12]): 27 µM | Ratio IC50 [13]: 5.3 | IC50 (HCT-116 [14]): 60 µM | IC50 (HCT-116 [15]): 2.8 µM | Ratio IC50 [16]: 21 | IC50 (SiHa [17]): 23 µM | fold change (FC) (HCT-116 [18]): 0.9 | Ratio IC50 [19]: 1.2 | IC50 (HCT-116 [20]): 0.186 µM | Activity [21]: < 10% | Ratio IC50 [22]: 121 | Activity [23]: <= 7% | Ratio IC50 [24]: 511 | IC50 (HCT-116 [25]): 142 µM | IC50 (SiHa [26]): 253 µM | LCK (HCT-116 [27]): 0.016

CCN1CCN(C(=O)c2cc(N(CCBr)CCBr)c(S(C)(=O)=O)cc2[N+](=O)[O-])CC1
Activity [1]: Non-Toxic | logD [2]: 1.7 | IC50 (NCI-H1299 [3]): 0.175 µM | IC50 (NCI-H1299 [4]): 71 µM | IC50 (HCT-116 [5]): 49 µM | fold change (FC) (HCT-116 [6]): 825 | Ratio IC50 [7]: 1.6 | Ratio IC50 [8]: 16 | LCK (HCT-116 [9]): 2.3 | IC50 (NCI-H1299 [10]): 71 µM | IC50 (HCT-116 [11]): 77 µM | IC50 (HCT-116 [12]): 21 µM | Ratio IC50 [13]: 6.9 | IC50 (HCT-116 [14]): 54 µM | half-life [28]: 6.05 min | IC50 (HCT-116 [15]): 0.66 µM | Ratio IC50 [16]: 82 | IC50 (SiHa [17]): 10 µM | fold change (FC) (HCT-116 [18]): 1.2 | Ratio IC50 [19]: 1 | IC50 (HCT-116 [20]): 0.104 µM | Activity [21]: < 10% | Ratio IC50 [22]: 406 | Activity [23]: <= 7% | Ratio IC50 [24]: 740 | IC50 (HCT-116 [25]): 145 µM | IC50 (SiHa [26]): 164 µM | LCK (HCT-116 [27]): 0.016
